Calls of active or inactive are those of the source. The rule behind the calls is not given here.
Columns and labels:
[1] = biological target: DNA topoisomerase 2-alpha (Homo sapiens) (UniProt P11388); assay: Inhibition of human recombinant topoisomerase 2-mediated relaxation of supercoiled […] by agarose gel electrophoresis
In short: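 Supercoiled pUC19 (350 ng) preincubated with compound at […], or etoposide at 20 or 50, before adding 10 units human topoisomerase II; 37 °C for 45 min in cleavage buffer. Stopped with SDS 0.25% plus proteinase K, 30 min at 50 °C. Run on 1% agarose containing ethidium bromide, 2 h at 120 V in TBE.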

L1210 = assay: Cytotoxicity against mouse L1210 cells; format: functional, cell-based
In short: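 Mouse leukemia L1210 cells grown in RPMI 1640 with 10% FCS, 2 mM glutamine, penicillin/streptomycin and 10 mM HEPES pH 7.4. Exposed 48 h to nine graded drug concentrations in triplicate. Read by microculture tetrazolium assay. IC50 is the concentration that halves absorbance relative to untreated cells; mean of 3.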

Calf thymus DNA [2] = assay: Binding affinity to calf thymus DNA assessed as change in melting temperature; format: nucleic-acid assay; details: Bos taurus
In short: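 CT-DNA ([…] as printed) in 1 mL BPE buffer pH 7.1 (6 mM Na2HPO4, 2 mM NaH2PO4, 1 mM EDTA), alone or with drug at base pair/drug ratio 1. A260 recorded every min, 20–100 °C at 1 °C/min, Peltier-controlled. Tm taken as midpoint of hyperchromic double- to single-strand transition; ΔTm relative to DNA alone.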

[3] = biological target: T1, DNA topoisomerase 1 (Homo sapiens) (UniProt P11387); assay: Inhibition of human recombinant topoisomerase 1-mediated relaxation of supercoiled pUC19 at 1 to 5 uM by agarose gel electrophoresis
T1 sequence (whole entry): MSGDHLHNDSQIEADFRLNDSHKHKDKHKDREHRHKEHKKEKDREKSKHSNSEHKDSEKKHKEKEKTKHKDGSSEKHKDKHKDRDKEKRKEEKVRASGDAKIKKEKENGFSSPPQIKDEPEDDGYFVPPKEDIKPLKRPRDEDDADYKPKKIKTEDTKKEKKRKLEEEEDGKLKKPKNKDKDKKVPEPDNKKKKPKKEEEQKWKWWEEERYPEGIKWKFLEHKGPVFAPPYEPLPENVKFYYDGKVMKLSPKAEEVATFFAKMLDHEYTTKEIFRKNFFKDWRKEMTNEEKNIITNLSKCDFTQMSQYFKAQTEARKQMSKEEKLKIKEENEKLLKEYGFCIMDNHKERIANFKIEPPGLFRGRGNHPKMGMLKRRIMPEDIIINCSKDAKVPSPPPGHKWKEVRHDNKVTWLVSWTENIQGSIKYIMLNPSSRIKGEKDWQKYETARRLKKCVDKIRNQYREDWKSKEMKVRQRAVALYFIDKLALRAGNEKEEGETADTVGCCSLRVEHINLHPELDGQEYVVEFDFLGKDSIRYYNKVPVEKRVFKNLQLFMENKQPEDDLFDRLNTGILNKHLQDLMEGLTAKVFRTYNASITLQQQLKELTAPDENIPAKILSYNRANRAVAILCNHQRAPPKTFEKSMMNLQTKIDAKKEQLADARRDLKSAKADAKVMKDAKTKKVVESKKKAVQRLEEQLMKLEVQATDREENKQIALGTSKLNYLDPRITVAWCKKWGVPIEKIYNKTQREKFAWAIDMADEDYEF

Calf thymus DNA [4] = assay: Binding affinity to calf thymus DNA assessed as decrease in fluorescence intensity at 20 uM by fluorescence spectrophotometry; format: nucleic-acid assay; details: Bos taurus
In short: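 Fluorescent compound at […] in 1 mL BPE buffer pH 7.1, with or without […] CT-DNA, in a 10 mm quartz cuvette. Excitation at 268, 275 or 285 nm depending on compound; emission spectra scanned.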

[5] = biological target: T1, DNA topoisomerase 1 (Homo sapiens); assay: Inhibition of human recombinant topoisomerase 1-mediated relaxation of supercoiled pUC19 by agarose gel electrophoresis
Calf thymus DNA [6] = assay: Binding affinity to calf thymus DNA assessed as decrease in absorbance at 20 uM by UV-visible spectrophotometry; format: nucleic-acid assay; details: Bos taurus
In short: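 Compound at […], with or without CT-DNA at […], in 1 mL BPE buffer pH 7.1 in a 10 mm quartz cuvette. Spectra scanned 230–500 nm against a blank holding the same DNA concentration in the same buffer. Drug/DNA ratio 1; DMSO stocks diluted into buffer.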

Calf thymus DNA [7] = assay: Binding affinity to calf thymus DNA assessed as circular dichroism at 50 uM by J810 Jasco spectrophotometer; format: nucleic-acid assay; details: Bos taurus
In short: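 CT-DNA deproteinized with SDS and dialyzed against 1 mM sodium cacodylate pH 7.0. Drug at […], with or without […] base pairs CT-DNA, in 1 mL 1 mM sodium cacodylate pH 7.0. CD spectra recorded 500–230 nm at 0.1 nm resolution.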

Sequence of DNA topoisomerase 2-alpha (Homo sapiens) (P11388 whole entry): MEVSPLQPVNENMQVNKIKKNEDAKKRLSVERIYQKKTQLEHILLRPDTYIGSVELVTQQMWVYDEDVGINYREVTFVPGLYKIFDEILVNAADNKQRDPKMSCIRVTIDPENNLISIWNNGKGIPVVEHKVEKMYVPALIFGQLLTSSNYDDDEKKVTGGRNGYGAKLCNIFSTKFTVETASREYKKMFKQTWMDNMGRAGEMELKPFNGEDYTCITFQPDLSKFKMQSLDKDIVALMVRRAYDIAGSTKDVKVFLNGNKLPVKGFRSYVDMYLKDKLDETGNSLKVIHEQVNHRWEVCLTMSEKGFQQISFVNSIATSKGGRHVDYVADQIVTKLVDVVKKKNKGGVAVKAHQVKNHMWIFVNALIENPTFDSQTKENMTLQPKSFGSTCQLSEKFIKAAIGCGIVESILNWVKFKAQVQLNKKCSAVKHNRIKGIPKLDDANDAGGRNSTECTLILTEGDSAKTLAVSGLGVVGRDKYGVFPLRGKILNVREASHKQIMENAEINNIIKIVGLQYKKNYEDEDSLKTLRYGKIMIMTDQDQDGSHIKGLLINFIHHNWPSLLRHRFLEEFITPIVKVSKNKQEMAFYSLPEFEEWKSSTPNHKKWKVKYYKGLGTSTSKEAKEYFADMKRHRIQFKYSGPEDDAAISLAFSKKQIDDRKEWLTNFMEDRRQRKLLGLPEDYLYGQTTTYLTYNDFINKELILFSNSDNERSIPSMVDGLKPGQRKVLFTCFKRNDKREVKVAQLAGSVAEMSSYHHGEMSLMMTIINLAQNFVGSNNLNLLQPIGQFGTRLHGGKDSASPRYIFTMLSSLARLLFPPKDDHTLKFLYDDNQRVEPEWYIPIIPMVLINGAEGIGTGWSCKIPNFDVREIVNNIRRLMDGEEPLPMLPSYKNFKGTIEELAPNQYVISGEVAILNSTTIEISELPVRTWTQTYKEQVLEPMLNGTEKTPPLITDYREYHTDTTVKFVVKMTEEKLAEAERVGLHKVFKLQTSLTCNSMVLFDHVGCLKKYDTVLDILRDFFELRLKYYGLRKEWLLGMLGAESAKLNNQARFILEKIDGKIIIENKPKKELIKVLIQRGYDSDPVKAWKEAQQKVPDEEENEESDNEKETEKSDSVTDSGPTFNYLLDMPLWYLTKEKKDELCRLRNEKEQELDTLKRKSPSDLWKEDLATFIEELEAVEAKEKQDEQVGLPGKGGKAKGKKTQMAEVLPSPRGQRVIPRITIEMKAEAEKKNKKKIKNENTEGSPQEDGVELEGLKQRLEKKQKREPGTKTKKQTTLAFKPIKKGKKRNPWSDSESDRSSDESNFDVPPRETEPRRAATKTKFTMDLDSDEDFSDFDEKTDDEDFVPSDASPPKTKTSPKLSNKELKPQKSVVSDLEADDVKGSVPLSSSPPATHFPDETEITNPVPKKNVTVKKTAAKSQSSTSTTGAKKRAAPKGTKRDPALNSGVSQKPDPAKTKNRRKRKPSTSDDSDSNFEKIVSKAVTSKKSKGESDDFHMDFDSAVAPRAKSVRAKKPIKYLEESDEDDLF

| Compound | Activity [1] | IC50 (L1210) [nM] | ΔTm (Calf thymus DNA [2]) [°C] | Activity [3] | Activity (Calf thymus DNA [4]) | Activity [5] | Activity (Calf thymus DNA [6]) | inhibition [3] | Activity (Calf thymus DNA [7]) |
| --- | --- | --- | --- | --- | --- | --- | --- | --- | --- |
| CCN(CC)CCCNc1nccc2c1ccc1c3cc(OC)c(OC)cc3cnc21 | Active | 3700 |  |  |  |  |  |  |  |
| COc1cc2cnc3c4ccncc4ccc3c2cc1OC |  | 6600 |  |  |  |  |  |  |  |
| CCN(CC)CCNc1ccc2c(ccc3c4cc5c(cc4cnc23)OCO5)n1 | Active | 1740 | 5 | inactive | Active | Active | Active |  |  |
| COc1cc2cnc3c4ccc(NCCCN(C)C)nc4ccc3c2cc1OC | Active | 2850 | 0 |  | Active |  | Active |  |  |
| COc1cc2cnc3c4ccc(NCCN(C)C)nc4ccc3c2cc1OC | Active | 1730 | 12 |  | Active | Active | Active | inactive |  |
| COc1cc2cnc3c4ccnc(NCCCN(C)C)c4ccc3c2cc1OC | Active | 1800 |  |  |  |  | Active |  |  |
| COc1cc2cnc3c4ccnc(NCCN(C)C)c4ccc3c2cc1OC | Active | 3510 | 9 |  |  |  | Active |  |  |
| CCN(CC)CCCNc1ccc2c(ccc3c4cc5c(cc4cnc23)OCO5)n1 | Active | 830 | 11 |  | Active |  | Active |  | Active |
| COc1cc2cnc3c4cccnc4ccc3c2cc1OC |  | 7100 |  |  |  |  |  |  |  |
| c1cc2c(ccc3c4cc5c(cc4cnc23)OCO5)cn1 |  | 4400 |  |  |  |  |  |  |  |
| c1cnc2ccc3c4cc5c(cc4cnc3c2c1)OCO5 |  | 8800 |  |  |  |  |  |  |  |
| CCN(CC)CCCNc1ccc2c(ccc3c4cc(OC)c(OC)cc4cnc23)n1 | Active | 1260 |  |  | Active |  | Active |  |  |
| CCN(CC)CCNc1nccc2c1ccc1c3cc(OC)c(OC)cc3cnc21 | Active | 1770 | 9 |  |  |  | Active |  |  |
| CCN(CC)CCNc1ccc2c(ccc3c4cc(OC)c(OC)cc4cnc23)n1 | Active | 960 | 5 |  | Active |  | Active |  |  |
| CN(C)CCNc1nccc2c1ccc1c3cc4c(cc3cnc21)OCO4 | Active |  | 7 | inactive |  | Active | Active |  |  |
| CN(C)CCNc1ccc2c(ccc3c4cc5c(cc4cnc23)OCO5)n1 | Active | 320 | 4 | inactive | Active | Active | Active |  |  |
| CN(C)CCCNc1nccc2c1ccc1c3cc4c(cc3cnc21)OCO4 | Active | 290 | 14 | inactive |  | Active | Active |  | Active |
| COc1cc2cnc3c4ccnc(Cl)c4ccc3c2cc1OC |  | 4300 |  |  |  |  |  |  |  |
| CN(C)CCCNc1ccc2c(ccc3c4cc5c(cc4cnc23)OCO5)n1 | Active | 510 |  |  | Active |  | Active |  | Active |
| COc1cc2c(ccc3c4cc(OC)c(OC)cc4c[n+](C)c23)cc1O [FAGARONINE] |  | 6600 |  |  |  |  |  |  |  |
